Data taken from ChEMBL document CHEMBL1153805, “Phenylethanoid glycosides from Lantana fucata with in vitro anti-inflammatory activity” (J Nat Prod, 2009).

Legend:
J774.A1 [1] = test: Antiinflammatory activity in mouse J774A1 cells assessed as inhibition of LPS-induced NO release at 1 ug/ml after 24 hrs treated 1 hr before LPS challenge relative to LPS; assay type: functional
How it was run: (§1)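 J774A.1 cells (5.0 × 10⁴/well) adhered 2 h at 37 °C, 5% CO₂. Compounds added 1 h before and simultaneously with E. coli LPS (6 × 10³ U/mL) to induce iNOS. Nitrite accumulated in medium was measured 24 h after LPS with Griess reagent against a sodium nitrite standard curve made in culture medium. Expressed as % inhibition versus LPS-only cells. L-NAME (1 µM) was the reference.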

[2] = Antiproliferative activity against mouse J774A1 cells assessed as cell viability at 10 ug/ml after 72 hrs by MTT assay relative to LPS; assay type: cell-based, J774.A1
How it was run: (§2)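 J774A.1 cells (3.5 × 10⁴/well) adhered 2 h at 37 °C, 5% CO₂. Medium was renewed, then serial dilutions of compound were added for 72 h. MTT was added for a further 3 h, formazan was dissolved in 50% DMF/20% SDS (pH 4.5), and OD was read at 620 nm. % dead cells = 100 − (OD treated/OD control) × 100. A cell-free control tested for MTT interference.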

J774.A1 [3] = test: Antiinflammatory activity in mouse J774A1 cells assessed as inhibition of LPS-induced NO release at 100 ug/ml after 24 hrs treated 1 hr before LPS challenge relative to LPS; assay type: functional; how it was run: as §1
J774.A1 [4] = test: Antiinflammatory activity in mouse J774A1 cells assessed as inhibition of LPS-induced NO release at 10 ug/ml after 24 hrs treated 1 hr before LPS challenge relative to LPS; assay type: functional; how it was run: as §1
[5] = Antiproliferative activity against mouse J774A1 cells assessed as cell viability at 1 ug/ml after 72 hrs by MTT assay relative to LPS; assay type: cell-based, J774.A1; how it was run: as §2
[6] = Antiproliferative activity against mouse J774A1 cells assessed as cell viability at 100 ug/ml after 72 hrs by MTT assay relative to LPS; assay type: cell-based, J774.A1; how it was run: as §2
J774.A1 [7] = test: Antiinflammatory activity in mouse J774A1 cells assessed as inhibition of LPS-induced NO release at 1 uM after 24 hrs treated 1 hr before LPS challenge relative to LPS; assay type: functional
How it was run: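 J774A.1 murine macrophages plated at 5.0 × 10⁴ cells/well, adhered 2 h at 37 °C in 5% CO₂. Compounds (1-100 µg/mL) added 1 h before and simultaneously with E. coli LPS (6 × 10³ U/mL) to induce iNOS. After 24 h, nitrite in medium measured by Griess reagent against a sodium nitrite standard curve made in culture medium. Expressed as % inhibition versus LPS alone.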

| Structure (SMILES) | inhibition at 1 µg/mL (J774.A1 [1]) | viability at 72 h, 10 ug/ml [2] | inhibition at 100 µg/mL (J774.A1 [3]) | inhibition at 10 µg/mL (J774.A1 [4]) | viability at 72 h, 1 ug/ml [5] | viability at 72 h, 100 ug/ml [6] | inhibition at 1 µM (J774.A1 [7]) |
| --- | --- | --- | --- | --- | --- | --- | --- |
| O=C(/C=C/c1ccc(O)c(O)c1)O[C@H]1[C@H](O)[C@@H](O[C@@H]2OC[C@](O)(CO)[C@H]2O)[C@H](OCCc2ccc(O)c(O)c2)O[C@@H]1CO [FUCATOSIDE A] | 13.3% | 95.9% | 52.5% | 11.2% | 97.3% | 95% | – |
| C[C@@H]1O[C@@H](O[C@H]2[C@H](OCCc3ccc(O)c(O)c3)O[C@H](CO)[C@@H](OC(=O)/C=C/c3ccc(O)c(O)c3)[C@@H]2O)[C@H](O)[C@H](O)[C@H]1O [PARVIFLOROSIDE A] | 3.8% | 95.9% | 88.5% | 9% | 96.7% | 96.9% | – |
| Sc1ncnc2nc[nH]c12 [MERCAPTOPURINE ANHYDROUS] | – | 38% | – | – | 44.1% | 31.8% | – |
| COC(=O)[C@@H](N)CCCNC(=N)N[N+](=O)[O-] [L-NAME] | – | – | – | – | – | – | 46.6% |
| O=C(/C=C/c1ccc(O)c(O)c1)O[C@H]1[C@H](O[C@@H]2OC[C@](O)(CO)[C@H]2O)[C@@H](O[C@@H]2OC[C@@H](O)[C@H](O)[C@H]2O)[C@H](OCCc2ccc(O)c(O)c2)O[C@@H]1CO [FUCATOSIDE B] | 13.7% | 96.1% | 81.4% | 16.4% | 97.5% | 94.4% | – |
| O=C(/C=C/c1ccc(O)c(O)c1)O[C@H]1[C@H](O[C@@H]2OC[C@@](O)(CO)[C@H]2O)[C@@H](O[C@@H]2OC[C@@](O)(CO)[C@H]2O)[C@H](OCCc2ccc(O)c(O)c2)O[C@@H]1CO [FUCATOSIDE C] | 4.4% | 96.8% | 93.7% | 31.8% | 96.4% | 94.3% | – |
